High-throughput results from PubChem.
NPY-Y1 PAM-ag = human NPY-Y1 potentiation or agonism, primary screen; P25929; NPY-Y1 expressing cells, potentiator/agonist activation; activation, % at 3.6 µM; hit rate 0.37% among 220,000; in the data active = activation above about 33%, passing the limit was not always enough;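 note: cells stimulated with NPY at EC10 then isoproterenol at EC100; 0% = low agonist plus stimulus and 100% = saturating agonist plus stimulus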
Target sequence (P25929 whole entry, looked up): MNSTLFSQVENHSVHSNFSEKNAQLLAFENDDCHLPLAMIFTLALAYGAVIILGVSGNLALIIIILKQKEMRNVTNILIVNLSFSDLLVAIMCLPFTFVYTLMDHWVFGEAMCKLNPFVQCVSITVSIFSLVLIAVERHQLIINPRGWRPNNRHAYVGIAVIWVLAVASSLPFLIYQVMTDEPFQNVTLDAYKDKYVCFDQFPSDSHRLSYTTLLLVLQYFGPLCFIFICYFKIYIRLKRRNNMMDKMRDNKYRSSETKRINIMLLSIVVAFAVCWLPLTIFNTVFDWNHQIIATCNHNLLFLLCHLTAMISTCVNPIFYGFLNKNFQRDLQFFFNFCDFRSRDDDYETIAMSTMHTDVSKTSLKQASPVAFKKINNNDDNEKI
NPY Y1 blocker = antagonists of human neuropeptide Y receptor Y1; hit rate 1% among 200,000; HEK293-CNG Y1 cells, membrane potential fluorescence; NPY at EC95, then isoproterenol; P25929; inhibition, % at 3.6 µM;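 active = inhibition above the campaign mean inhibition of all tested compounds plus 3 SD, cut at about 20% in these data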;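 note: 0% = DMSO wells given NPY plus isoproterenol and 100% = isoproterenol alone without NPY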
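Test system: HEK293 cells co-expressing NPY Y1 receptor and cyclic-nucleotide gated channel; Also added: NPY (25 nM), isoproterenol (1 µM), Ro 20-1724 (25 µM); Compound dosing: one concentration, 3.6 µM, in 0.4% DMSO; Timing: dye 3 h, compound 60 min room temperature, stimulation 45 min; Technique: Membrane-potential fluorescent dye readout.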
WT yeast gro inh = growth inhibition of WT yeast, mitochondrial fusion screen | mitochondrial fusion phenotypic screen, WT strain | inhibition, % at 10 µM | hit rate 2.1% among 190,000; in the data active = inhibition above about 58%; tested in S. cerevisiae
NPY Y2 blocker = antagonists of human neuropeptide Y receptor Y2 | P49146 | hit rate 0.99% among 140,000 | inhibition, % at 2.7 µM | NPY-Y2 expressing cells, antagonist mode; in the data active = inhibition above about 17%;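 note: 0% = vehicle with agonist challenge and 100% = reference antagonist with challenge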
Target sequence (P49146 whole entry, looked up): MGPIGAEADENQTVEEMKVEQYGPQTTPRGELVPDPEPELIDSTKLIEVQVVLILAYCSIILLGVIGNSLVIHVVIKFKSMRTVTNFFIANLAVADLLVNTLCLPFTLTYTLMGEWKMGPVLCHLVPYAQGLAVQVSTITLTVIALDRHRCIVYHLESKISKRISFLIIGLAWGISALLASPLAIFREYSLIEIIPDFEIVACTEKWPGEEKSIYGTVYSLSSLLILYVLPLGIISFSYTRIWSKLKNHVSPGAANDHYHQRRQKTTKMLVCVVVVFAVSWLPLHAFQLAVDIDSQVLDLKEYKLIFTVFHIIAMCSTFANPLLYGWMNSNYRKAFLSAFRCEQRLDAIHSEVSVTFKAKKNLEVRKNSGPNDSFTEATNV
NPY-Y2 PAM-ag = human NPY-Y2 potentiation or agonism, primary screen | P49146 | cells expressing NPY-Y2, potentiator/agonist read-out | activation, % at 3.6 µM | hit rate 0.45% among 220,000 | AID 1359; in the data active = activation above about 27%;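 note: cells stimulated with NPY near EC25 plus isoproterenol at EC100; 0% = vehicle plus submaximal agonist and 100% = vehicle plus saturating agonist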
RAM inhibit = yeast RAM network inhibition; S. cerevisiae dse1pr::URA3 reporter, 5-FOA growth OD615, 2 d; analog-sensitive cbk1-as2 kinase mutant strain; inhibition, % at 50 µM; hit rate 1.8% among 190,000;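 active = inhibition above a set limit, 3 SD over mean compound inhibition, cut at about 8.4% in these data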;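 note: 0% = DMSO-only wells with no growth and 100% = 10 µM 1-NA-PP1 full growth; inhibition rescues growth on 5-FOA so higher OD means more RAM inhibition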
An asterisk follows results filed as active; nt = no result shown. A selection: hits, their analogues and other compounds. The true share with any hit is near 4.9%.

SMILES | NPY-Y1 PAM-ag | NPY Y1 blocker | WT yeast gro inh | NPY Y2 blocker | NPY-Y2 PAM-ag | RAM inhibit
CCOC(=O)c1c(NC(=O)c2ccc(C)cc2)sc2c1CC(C)(C)OC2 | -61.6 | 15.1 | 12.8 | 7.4 | -10.2 | 10.1*
COc1ccc(CN(C(C)=O)c2cccc(C)c2C)cc1 | -27.9 | 6.6 | -13.1 | 4.9 | -7.4 | 1.1
S=C(NCc1cccc(Cl)c1)NC1CCCCC1 | 4.2 | -0.8 | 65.8* | 0.6 | 1.7 | 1.8
NC(=S)n1[nH]c(-c2ccc([N+](=O)[O-])cc2)c(N=Nc2cccc(Cl)c2)c1=O | 25.1 | -7.1 | 74.7* | nt | 14.8 | 1.8
Cc1cc(C)n(-c2nc3sc4c(c3c(=O)[nH]2)CCCC4)n1 | 10.3 | 7.9 | 73.2* | 4.1 | -1.6 | 1.9
COC(=O)c1cn(C(=O)OC)c2ccccc12 | -1.1 | 3.8 | 66.3* | 0.7 | -3.3 | 2.5
Cc1ccc(C)c(NC(=O)CSc2nc3[nH]ncc3c(=O)[nH]2)c1 | -9.7 | -2.4 | -0.2 | 0.0 | -3.8 | 3.7
CC12CN3CC(C)(CN(C1)C3c1ccc3c(c1)OCO3)C2 (configuration not stated) | 3.1 | 3.8 | -13.5 | nt | -8.2 | 0.4
O=C(COc1ccc(Br)cc1)Nc1ccncc1 | 1.8 | 2.4 | 17.2 | -1.1 | 5.9 | 0.1
N#CC1(Cc2ccccc2)c2ccccc2C=CN1C(=O)c1ccccc1 (configuration not stated) | 6.2 | 4.3 | -8.6 | 11.0 | -10.7 | 8.7*
CC(=O)NC(=S)Nc1cc(C(=O)O)ccc1Cl | 1.7 | 2.9 | -11.7 | nt | 13.0 | 0.2
COC(=O)C1CCN(C(=O)c2sc3nc(-c4ccccc4)cn3c2C)CC1 | -10.7 | -4.6 | 15.2 | 4.0 | -0.8 | -0.2
COCCOC(=O)c1c(NC(=O)CN2CCCc3ccccc32)sc(C(N)=O)c1C | -1.9 | -1.2 | 4.8 | 0.5 | 14.8 | 11.4*
CCOC(=O)Cn1nnnc1C(CC)N(Cc1cccs1)Cc1cc2ccc(OC)cc2[nH]c1=O (configuration not stated) | -47.8 | 5.0 | 14.4 | 7.9 | -45.2 | 9.6*
CCc1nc2ccccc2c(=O)n1NC(=O)c1c(O)c2cccc3c2n(c1=O)CCC3 | 2.3 | -2.2 | 46.7 | 0.1 | 13.0 | 2.6
Cc1cccc(N2CCN(C(=S)NCCc3ccccc3)CC2)c1C | -9.9 | -1.3 | 7.9 | 2.8 | 1.2 | 4.7
N=c1c2c(-c3ccccc3)c(-c3ccccc3)n(Cc3ccccc3)c2ncn1CCO | -99.8 | 61.2* | 1.6 | 63.2* | -24.9 | 0.3
O=[N+]([O-])c1nn(-c2ccccc2)n(O)c1=NCCc1ccccc1 | -7.2 | 2.3 | -35.9 | 2.1 | 10.4 | -0.7
Nc1c(S(=O)(=O)c2cccs2)c2nc3ccccc3nc2n1Cc1cccs1 | 11.4 | -8.1 | 39.7 | -1.9 | 13.0 | 9.1*
O=C(CSc1nc2ccccc2c(=O)n1-c1ccccc1)N1CCC1 | 18.4 | -2.4 | -12.6 | nt | -0.4 | 0.7
O=C(Nc1nc2c(s1)CCCC2)c1ccc(S(=O)(=O)N2CCCc3ccccc32)cc1 | 12.1 | -5.2 | -0.1 | -2.1 | 12.3 | 6.9
CCc1c(C)nc(Nc2nc(C)c3ccc(OC)cc3n2)[nH]c1=O | 9.8 | 7.8 | 62.4* | 2.9 | 6.2 | 0.7
COc1ccc(C(=O)c2ccccc2)cc1 | -7.9 | -0.7 | -3.0 | nt | -9.6 | 0.0
Cc1sc2nc(CSc3ccccc3)nc(NCCN(C)C)c2c1C | -29.0 | 6.2 | 14.7 | 9.3 | -3.6 | 0.9
COc1ccc(S(=O)(=O)N2CC(C(=O)O)Oc3ccc(CC(=O)O)cc32)cc1 (configuration not stated) | 4.6 | -2.3 | 2.5 | 0.1 | -4.9 | 0.5
SMILES | NPY-Y1 PAM-ag | NPY Y1 blocker | WT yeast gro inh | NPY Y2 blocker | NPY-Y2 PAM-ag | RAM inhibit
Nc1nonc1-c1nc2ccccc2[nH]1 | -11.4 | -1.0 | -8.7 | 3.9 | 3.7 | 1.5
NC(=S)n1[nH]c(-c2ccc([N+](=O)[O-])cc2)c(N=Nc2ccc(O)cc2)c1=O | 8.2 | -2.9 | -14.2 | 4.4 | 14.4 | 1.9
CCc1nnc(NC(=O)CCC(=O)N2CCN(Cc3ccc(Cl)cc3)CC2)s1 | -11.2 | -4.4 | 10.2 | 2.2 | 7.8 | 0.4
CCc1nc(SCC(=O)N2CC(=O)Nc3ccccc32)c2c(C)c(C)sc2n1 | 1.5 | 3.2 | 3.5 | 1.2 | -4.3 | 3.5
O=C(O)C1CC=CCC1C(=O)Nc1cccc([N+](=O)[O-])c1 (configuration not stated) | 7.8 | -1.0 | 12.8 | nt | 5.2 | 9.6*
COc1cc(C(=O)NCCC(C)C)ccc1OCc1ccc(Cl)cc1Cl | 10.0 | 7.2 | 21.9 | 4.8 | 0.9 | 9.8*
Cc1ccccc1-n1nnnc1SCC(C)C | 0.3 | 13.1 | 3.0 | nt | 5.6 | -1.2
O=C(OCc1csc(-c2ccccc2)n1)c1cccs1 | 10.5 | 2.0 | 48.2 | 4.8 | 7.1 | 1.4
Cc1ccc(CN2CCN(Cc3c(C)nn(-c4ccc(F)cc4)c3C)CC2CCO)o1 (configuration not stated) | -17.0 | 0.2 | 14.2 | nt | -16.3 | 0.0
CCOC(=O)N1C(=O)C2(CCCCC2)N(c2ccccc2Cl)C1=S | 25.7 | -1.4 | 77.1* | 0.5 | 23.8 | 5.2
CSCc1nnc(NC(=O)c2ccc(S(=O)(=O)N(CC(C)C)CC(C)C)cc2)o1 | -1.4 | -0.9 | 71.8* | 0.9 | 13.6 | 4.5
CCN(CC)c1ccc(C2=NNC(=O)CC2C)cc1[N+](=O)[O-] (configuration not stated) | -84.9 | 63.5* | -5.3 | 71.0* | -45.4 | 4.0
Cc1ccc(-c2n[nH]c(=S)n2/N=C/c2ccc(C)s2)cc1 | -4.6 | 5.9 | 6.3 | 1.4 | -10.4 | 0.3
CCOC(=O)C1(S(=O)(=O)c2ccc(Cl)cc2)CCN(Cc2ccc(C)cc2)CC1 | 10.2 | 7.7 | 71.8* | 6.3 | 5.9 | 0.9
O=C(COC(=O)C1CC2C=CC1C2)Nc1ccccc1F (configuration not stated) | 0.4 | 1.2 | 8.1 | nt | -2.1 | 0.4
Cc1ccc(C(=O)c2cc([N+](=O)[O-])ccc2N2CCCCC2)cc1C | -7.0 | 2.0 | 29.0 | 2.5 | 0.7 | 10.0*
CN(C)[C@@H](CO)c1nnc([C@H](CC(=O)O)NC(=O)C2CCNCC2)o1 | -5.3 | -0.9 | -1.2 | nt | -6.6 | 0.4
CCCCCCn1c(N2CCN(c3ccccc3)CC2)nc2c1c(=O)[nH]c(=O)n2C | 9.6 | 1.5 | 4.5 | 4.9 | -13.9 | 2.7
COC(=O)CSc1nc2ccc(NC(C)=O)cc2s1 | 67.8* | -7.7 | -35.3 | 2.5 | 61.7* | 2.2
COc1ccc2nc(Nc3ccccc3)sc2c1 | 8.8 | -4.1 | 29.3 | nt | 8.4 | -0.5
CCc1cccc(C)c1NC(=O)CN(C)Cc1ccc(Br)cc1 | -4.8 | 6.7 | 5.1 | nt | -1.8 | -0.9
CCCCOP(=O)(c1ccc(N(C)C)cc1)C(Nc1ccccc1)c1ccccc1 (configuration not stated) | 3.0 | 13.7 | 81.2* | 12.6 | 18.0 | 4.2
